These results are taken from ChEMBL document CHEMBL1146596, “New lupane derived compounds with pro-apoptotic activity in cancer cells: synthesis and structure-activity relationships” (2003).

This assay relates to CCRF-CEM. Put plainly: Cytotoxicity against chemosensitive CEM-T lymphoblastc leukemia cell line. Type of assay: functional, Homo sapiens. The procedure, abridged: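 Cells were kept in DMEM/RPMI 1640 with 10% fetal calf serum, 2 mM glutamine and antibiotics. They were seeded at 2500–30 000 cells/well according to growth characteristics and preincubated 24 h at 37 °C, 5% CO2. Four-fold compound dilutions were tested in duplicate for 72 h. MTT was then added for 1–4 h, the formazan was dissolved in 10% SDS (pH 5.5) overnight, and OD was read at 540 nm. Survival was taken relative to mean control, and TCS50 was derived from dose–response curves.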
Turning to `CC(=O)O[C@H]1CC[C@]2(C)[C@H]3CC[C@@H]4C(=O)CCC[C@@]4(C)[C@]3(C)CC[C@H]2C1(C)C`, the TCS50 is >250 µM.
Molecule `CCOC[C@@H]1CC[C@]2(C)[C@H](CC[C@@H]3[C@@]4(C)CC[C@H](OC(C)=O)C(C)(C)[C@@H]4CC[C@]32C)C1=O` registered a TCS50 of 50 µM.
In the case of `CC(=O)OC[C@@]12CC[C@]3(C)[C@H](CC[C@@H]4[C@@]5(C)CC[C@H](OC(C)=O)C(C)(C)[C@@H]5CC[C@]43C)C1=C(C(C)C)C(=O)OC2=O`, the TCS50 was >250 µM.
As for `COC(=O)C[C@]1(COC(C)=O)CC[C@]2(C)[C@H](CC[C@@H]3[C@@]4(C)CC[C@H](OC(C)=O)C(C)(C)[C@@H]4CC[C@]32C)C1=O`, the TCS50 is >250 µM.
The figure for `COC(=O)C[C@]1(C(=O)OC)CC[C@]2(C)[C@H](CC[C@@H]3[C@@]4(C)CC[C@H](OC(C)=O)C(C)(C)[C@@H]4CC[C@]32C)C1=O` is >250 µM; for `CC(=O)O[C@H]1CC[C@]2(C)[C@H]3CC[C@@H]4C(=O)[C@]5(CC[C@@]4(C)[C@]3(C)CC[C@H]2C1(C)C)COC(=O)C5` it is >250 µM; for `CC(=O)OC[C@@]1(CC(=O)O)CC[C@]2(C)[C@H](CC[C@@H]3[C@@]4(C)CC[C@H](OC(C)=O)C(C)(C)[C@@H]4CC[C@]32C)C1=O` it is 5 µM.
As to `COC(=O)[C@@]1(CC(=O)O)CC[C@]2(C)[C@H](CC[C@@H]3[C@@]4(C)CC[C@H](OC(C)=O)C(C)(C)[C@@H]4CC[C@]32C)C1=O`, the TCS50 worked out at 110 µM.
Regarding `CC(=O)O[C@H]1CC[C@]2(C)[C@H]3CC[C@@H]4C5=C(C(C)C)C(=O)C[C@]5(C(=O)OCOC(=O)C(C)(C)C)CC[C@@]4(C)[C@]3(C)CC[C@H]2C1(C)C`, the TCS50 stood at 62.7 µM.
Then `COC(=O)C[C@]1(C(=O)OCOC(=O)C(C)(C)C)CC[C@]2(C)[C@H](CC[C@@H]3[C@@]4(C)CC[C@H](OC(C)=O)C(C)(C)[C@@H]4CC[C@]32C)C1=O`, with 99 µM.
`CC(=O)OCOC(=O)[C@@]12CC[C@]3(C)[C@H](CC[C@@H]4[C@@]5(C)CC[C@H](OC(C)=O)C(C)(C)[C@@H]5CC[C@]43C)C1=C(C(C)C)C(=O)C2=O`: the TCS50 worked out at 3 µM.
Consider `CC(=O)O[C@H]1CC[C@]2(C)[C@H]3CC[C@H](C(=O)OCOC(=O)C(C)(C)C)[C@@](C)(CCC(=O)OCOC(=O)C(C)(C)C)[C@]3(C)CC[C@H]2C1(C)C`, for which the TCS50 is >250 µM.
On to `CC(=O)OC[C@@]1(C(=O)C(=O)C(=O)C(C)C)CC[C@]2(C)[C@H](CC[C@@H]3[C@@]4(C)CC[C@H](OC(C)=O)C(C)(C)[C@@H]4CC[C@]32C)C1=O`, for which the TCS50 turned out to be 71 µM.
With `C=C1CC[C@]2(C)[C@H](CC[C@@H]3[C@@]4(C)CC[C@H](OC(C)=O)C(C)(C)[C@@H]4CC[C@]32C)C1=O`, the TCS50 was >250 µM.
Molecule `CC(=O)OC[C@@]12CC[C@]3(C)[C@H](CC[C@@H]4[C@@]5(C)CC[C@H](OC(C)=O)C(C)(C)[C@@H]5CC[C@]43C)C1=C(C(C)C)C(=O)C2=O` returned a TCS50 of 66 µM.
With `CC(=O)OCOC(=O)[C@@]1(CC(=O)C(=O)C(C)C)CC[C@]2(C)[C@H](CC[C@@H]3[C@@]4(C)CC[C@H](OC(C)=O)C(C)(C)[C@@H]4CC[C@]32C)C1=O`, the TCS50 came out at 18 µM.
Take `CC(=O)OC[C@@]1(CC(=O)C(=O)C(C)C)CC[C@]2(C)[C@H](CC[C@@H]3[C@@]4(C)CC[C@H](OC(C)=O)C(C)(C)[C@@H]4CC[C@]32C)C1=O`: the TCS50 was >250 µM.
On to `COC(=O)[C@]1(COC(C)=O)CC[C@]2(C)[C@H](CC[C@@H]3[C@@]4(C)CC[C@H](OC(C)=O)C(C)(C)[C@@H]4CC[C@]32C)C1=O`, for which the TCS50 stood at 120 µM.
The figure for `CC(=O)OCOC(=O)[C@]1(COC(C)=O)CC[C@]2(C)[C@H](CC[C@@H]3[C@@]4(C)CC[C@H](OC(C)=O)C(C)(C)[C@@H]4CC[C@]32C)C1=O` is 86 µM; for `COC(=O)[C@@]1(CC(=O)C(=O)C(C)C)CC[C@]2(C)[C@H](CC[C@@H]3[C@@]4(C)CC[C@H](OC(C)=O)C(C)(C)[C@@H]4CC[C@]32C)C1=O` it is 107 µM; for `COC(=O)C[C@]1(C(=O)OCOC(C)=O)CC[C@]2(C)[C@H](CC[C@@H]3[C@@]4(C)CC[C@H](OC(C)=O)C(C)(C)[C@@H]4CC[C@]32C)C1=O` it is 94 µM.
Regarding `CC(=O)OC[C@]12C=CC(C(C)C)=C1[C@H]1CC[C@@H]3[C@@]4(C)CC[C@H](OC(C)=O)C(C)(C)[C@@H]4CC[C@@]3(C)[C@]1(C)CC2`, the TCS50 is >250 µM.
As to `CC(=O)O[C@H]1CC[C@]2(C)[C@H]3CC[C@H](C(=O)O)[C@@](C)(CCC(=O)O)[C@]3(C)CC[C@H]2C1(C)C`, the TCS50 is >250 µM.
On to `CC(=O)O[C@H]1CC[C@]2(C)[C@H]3CC[C@@H]4C5=C(C(C)C)C(=O)C[C@]5(C(=O)O)CC[C@@]4(C)[C@]3(C)CC[C@H]2C1(C)C`, for which the TCS50 was >250 µM.
In turn, `CC(=O)OC[C@@]12CC[C@]3(C)[C@H](CC[C@@H]4[C@@]5(C)CC[C@H](OC(C)=O)C(C)(C)[C@@H]5CC[C@]43C)C1=C(C(C)C)C(=O)C2` returned a TCS50 of 14 µM.
As for `COC(=O)CC[C@]1(C)[C@@H](C(=O)OC)CC[C@@H]2[C@@]3(C)CC[C@H](OC(C)=O)C(C)(C)[C@@H]3CC[C@]21C`, the TCS50 is >250 µM.
As to `CC(=O)O[C@H]1CC[C@]2(C)[C@H]3CC[C@@H]4C5=C(C(C)C)C(=O)C(=O)[C@]5(C(=O)OCOC(=O)C(C)(C)C)CC[C@@]4(C)[C@]3(C)CC[C@H]2C1(C)C`, the TCS50 is 105.4 µM.
With `CC(=O)OCOC(=O)[C@@]12CC[C@]3(C)[C@H](CC[C@@H]4[C@@]5(C)CC[C@H](OC(C)=O)C(C)(C)[C@@H]5CC[C@]43C)C1=C(C(C)C)C(=O)C2`, the TCS50 is >250 µM.
Molecule `COC(=O)[C@@]12CC[C@]3(C)[C@H](CC[C@@H]4[C@@]5(C)CC[C@H](OC(C)=O)C(C)(C)[C@@H]5CC[C@]43C)C1=C(C(C)C)C(=O)C2` had a TCS50 of 20.4 µM.
Consider `COC(=O)[C@@]12CC[C@]3(C)[C@H](CC[C@@H]4[C@@]5(C)CC[C@H](OC(C)=O)C(C)(C)[C@@H]5CC[C@]43C)C1=C(C(C)C)C(=O)OC2=O`, for which the TCS50 came to 127 µM.
For the molecule `CC(=O)O[C@H]1CC[C@]2(C)[C@H]3CC[C@@H]4C(=O)[C@@](CC(=O)C(=O)C(C)C)(C(=O)OCOC(=O)C(C)(C)C)CC[C@@]4(C)[C@]3(C)CC[C@H]2C1(C)C`, the TCS50 was >250 µM.
Then `CC(=O)O[C@H]1CC[C@]2(C)[C@H]3CC[C@@H]4C5=C(C(C)C)C(=O)C[C@]5(CO)CC[C@@]4(C)[C@]3(C)CC[C@H]2C1(C)C`, with 232 µM; and `COC(=O)C[C@@H]1CC[C@]2(C)[C@H](CC[C@@H]3[C@@]4(C)CC[C@H](OC(C)=O)C(C)(C)[C@@H]4CC[C@]32C)C1=O`, with 106 µM.
